Measurements published in ChEMBL document CHEMBL4811272, “A new sulfated triterpene glycoside from the sea cucumber Colochirus quadrangularis, and evaluation of its antifungal, antitumor and immunomodulatory activities” (Bioorg Med Chem, 2021).
In brackets after ≈: the same amount, converted by molar mass.

Tests used:
Candida albicans = test: Antifungal activity against Candida albicans ATCC 76615 by microplate reader assay; assay type: functional; details: ATTCC76615
How it was run: (§1)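 Broth microdilution read by optical density at 630 nm. MIC80 is the first well with about 80% less growth than the drug-free well. Each concentration was run in three replicate wells, and values are means of three independent experiments.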

Cryptococcus neoformans = test: Antifungal activity against Cryptococcus neoformans ATCC 32609 by microplate reader assay; assay type: functional; details: ATTCC32609; how it was run: as §1
Candida tropicalis = test: Antifungal activity against clinical strain Candida tropicalis by microplate reader assay; assay type: functional; how it was run: as §1
Candida parapsilosis = test: Antifungal activity against clinical strain Candida parapsilosis by microplate reader assay; assay type: functional; details: Lodderomyces parapsilosis; how it was run: as §1
Bel-7402 [1] = test: Antitumor activity against human Bel-7402 cells implanted in BALB/c-nu mouse assessed as tumor growth inhibition at 100 mg/kg, IG administered everyday for 7 days relative to control; assay type: functional; details: Bel-7402, po, 168 h, time 7 day, read-out: TGI
Pyricularia oryzae = test: Antifungal activity against Pyricularia oryzae P-2B by measuring minimum morphological deformation concentration; assay type: functional; details: read-out: MEC
CCRF S-180 = test: Antitumor activity against mouse S-180 cells implanted in KM mouse assessed as tumor growth inhibition at 25 mg/kg, IG administered everyday for 7 days relative to control; assay type: functional; details: CCRF S-180, po, 168 h, time 7 day, read-out: TGI
How it was run: (§2)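 S-180 or H22 cells, about 2.5 × 10⁶ per mouse, injected s.c. in the right axilla of wild-type KM mice. Randomized after 24 h and dosed intragastrically for 7 days; sacrificed 24 h after the last dose. TGI = (W_C − W_T)/W_C × 100% from average tumor weight. n = 8; one-way ANOVA vs vehicle.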

H22 = test: Antitumor activity against mouse H22 cells implanted in KM mouse assessed as tumor growth inhibition at 25 mg/kg, IG administered everyday for 7 days relative to control; assay type: functional; details: H22, po, 168 h, time 7 day, read-out: TGI; how it was run: as §2
A549 = test: Cytotoxicity against human A549 cells assessed as reduction in cell viability by sulforhodamine B assay; assay type: functional, cell-based
How it was run: (§3)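 Cells were kept in RPMI-1640 with 10% FBS, 2 mM L-glutamine, 50 μM β-mercaptoethanol and penicillin/streptomycin, at 37 °C in 5% CO2. SRB assay used 100, 10, 1, 0.1 and 0.01 μM, each in triplicate. Percent inhibition was calculated against solvent control OD. IC50 came from Logit curve fitting and is the mean of three independent experiments.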

MKN-28 = test: Cytotoxicity against human MKN-28 cells assessed as reduction in cell viability by sulforhodamine B assay; assay type: functional, cell-based; how it was run: as §3
MCF7 = test: Cytotoxicity against human MCF7 cells assessed as reduction in cell viability by sulforhodamine B assay; assay type: functional, cell-based; how it was run: as §3
HCT-116 = test: Cytotoxicity against human HCT-116 cells assessed as reduction in cell viability by sulforhodamine B assay; assay type: functional, cell-based; how it was run: as §3
Bel-7402 [2] = test: Cytotoxicity against human Bel-7402 cells assessed as reduction in cell viability by sulforhodamine B assay; assay type: functional, cell-based; how it was run: as §3
[3] = Cytotoxicity against human HO-8910 cells assessed as reduction in cell viability by sulforhodamine B assay; assay type: functional, cell-based; how it was run: as §3
HL-60 = test: Cytotoxicity against human HL-60 cells assessed as reduction in cell viability by sulforhodamine B assay; assay type: functional, cell-based; how it was run: as §3
SPC-A4 = test: Cytotoxicity against human SPC-A4 cells assessed as reduction in cell viability by sulforhodamine B assay; assay type: functional, cell-based; how it was run: as §3

Structure (SMILES) | MIC80 (Candida albicans) [µg/mL] | MIC80 (Cryptococcus neoformans) [µg/mL] | MIC80 (Candida tropicalis) [µg/mL] | MIC80 (Candida parapsilosis) [µg/mL] | inhibition in vivo at 100 mg/kg (Bel-7402 [1]) [%] | minimal effective concentration (Pyricularia oryzae) [µg/mL] | inhibition in vivo at 25 mg/kg (CCRF S-180) [%] | inhibition in vivo at 25 mg/kg (H22) [%] | IC50 (A549) [nM] | IC50 (MKN-28) [nM] | IC50 (MCF7) [nM] | IC50 (HCT-116) [nM] | IC50 (Bel-7402 [2]) [nM] | IC50 [3] [nM] | IC50 (HL-60) [nM] | IC50 (SPC-A4) [nM]
OC(Cn1cncn1)(Cn1cncn1)c1ccc(F)cc1F [FLUCONAZOLE] | 0.25 (≈ 0.816 µM) | 2 (≈ 6.53 µM) | 1 (≈ 3.27 µM) | 0.5 (≈ 1.63 µM) | – | – | – | – | – | – | – | – | – | – | – | –
O=c1[nH]c(=O)n(C2CCCO2)cc1F (configuration not stated) [TEGAFUR] | – | – | – | – | 81.8 | – | – | – | – | – | – | – | – | – | – | –
O=c1[nH]cc(F)c(=O)[nH]1 [FLUOROURACIL] | – | – | – | – | – | ≤ 5 | 39.4 | 39.4 | – | – | – | – | – | – | – | –
CO[C@@H]1[C@@H](O)[C@H](O[C@@H]2[C@@H](O)[C@H](O[C@H]3[C@H](O)[C@@H](O)[C@H](O[C@H]4[C@H](O[C@H]5CC[C@@]6(C)C(CC=C7[C@H]6CC[C@]68C(=O)O[C@@](C)(CCC=C(C)C)[C@H]6[C@@H](OC(C)=O)C[C@@]78C)C5(C)C)OC[C@@H](OS(=O)(=O)[O-])[C@@H]4O)O[C@@H]3C)OC[C@H]2O)O[C@H](CO)[C@H]1O.[Na+] (some centres not stated) | 20 | 25 | 30 | 32 | – | – | – | – | 1700 | 2810 | 2300 | 1610 | 2400 | 2320 | 1650 | 3670
CN(C/C=C/C#CC(C)(C)C)Cc1cccc2ccccc12 [TERBINAFINE] | 32 (≈ 110 µM) | < 0.125 | < 0.125 | < 0.125 | – | – | – | – | – | – | – | – | – | – | – | –
C=C(C)CCC[C@]1(C)OC(=O)[C@]23CC[C@@H]4C(=CCC5C(C)(C)[C@@H](O[C@@H]6OC[C@@H](OS(=O)(=O)O)[C@H](O)[C@H]6O[C@@H]6O[C@H](C)[C@@H](O[C@@H]7OC[C@@H](O)[C@H](O[C@@H]8O[C@H](CO)[C@@H](O)[C@H](OC)[C@H]8O)[C@H]7OS(=O)(=O)O)[C@H](O)[C@H]6O)CC[C@@]54C)[C@]2(C)C[C@H](OC(C)=O)[C@@H]31.[Na+].[Na+].[Na+] (some centres not stated) | 4 | 16 | 8 | 4 | – | – | – | – | 750 | 2030 | 1790 | 930 | 1300 | 1900 | 650 | 1300
C=C(C)CCC[C@]1(C)OC(=O)[C@]23CC[C@@H]4C(=CCC5C(C)(C)[C@@H](O[C@@H]6OC[C@@H](OS(=O)(=O)[O-])[C@H](O)[C@H]6O[C@@H]6O[C@H](C)[C@@H](O[C@@H]7OC[C@@H](O)[C@H](O[C@@H]8O[C@H](CO)[C@@H](O)[C@H](OC)[C@H]8O)[C@H]7O)[C@H](O)[C@H]6O)CC[C@@]54C)[C@]2(C)CC(=O)[C@@H]31.[Na+] (some centres not stated) | 25 | 25 | 25 | 25 | – | – | – | – | 1300 | 1820 | 1560 | 1090 | 1300 | 1900 | 1950 | 1500
CCC(C)n1ncn(-c2ccc(N3CCN(c4ccc(OCC5COC(Cn6cncn6)(c6ccc(Cl)cc6Cl)O5)cc4)CC3)cc2)c1=O (configuration not stated) [ITRACONAZOLE] | < 0.125 | 2 (≈ 2.83 µM) | 1 (≈ 1.42 µM) | < 0.125 | – | – | – | – | – | – | – | – | – | – | – | –
